Converted amounts (≈) assume the structure as drawn.
What was measured:
Parvimonas micra = test: Antimicrobial activity against Peptostreptococcus micros after 48 hrs by agar dilution method; type: functional
Method in brief: (§1)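 CLSI agar dilution (M11-A7); inoculum 10^5 CFU applied by replicator; plates incubated anaerobically 48 h at 37°C. For piperacillin-tazobactam, tazobactam held constant at 4 μg/ml.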

Hoylesella oralis [1] = test: Antimicrobial activity against Prevotella oralis assessed as percent resistant isolates after 48 hrs by agar dilution method; type: functional
Method in brief: (§2)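 CLSI agar dilution on recent Korean clinical anaerobe isolates. Inoculum 10^5 CFU per spot by replicator. Plates incubated in an anaerobic chamber at 37°C for 48 h. For piperacillin plus tazobactam, tazobactam was held constant at 4 μg/ml. Resistance and susceptibility rates derived from MICs.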

[2] = test system: Parabacteroides distasonis; test: Antimicrobial activity against Bacteroides distasonis assessed as percent resistant isolates after 48 hrs by agar dilution method; type: functional; method in brief: as §2
[3] = test system: Peptostreptococcus anaerobius; test: Antimicrobial activity against Peptostreptococcus anaerobius assessed as percent susceptible isolates after 48 hrs by agar dilution method; type: functional; method in brief: as §2
[4] = test system: Bacteroides thetaiotaomicron; test: Antimicrobial activity against Bacteroides thetaiotaomicron assessed as percent susceptible isolates after 48 hrs by agar dilution method; type: functional
Finegoldia magna [5] = test: Antimicrobial activity against Finegoldia magna after 48 hrs by agar dilution method; type: functional; method in brief: as §1
Schaalia meyeri [6] = test: Antimicrobial activity against Actinomyces meyeri assessed as percent resistant isolates after 48 hrs by agar dilution method; type: functional; method in brief: as §2
Finegoldia magna [7] = test: Antimicrobial activity against Finegoldia magna assessed as percent resistant isolates after 48 hrs by agar dilution method; type: functional; method in brief: as §2
Prevotella intermedia [8] = test: Antimicrobial activity against Prevotella intermedia after 48 hrs by agar dilution method; type: functional; method in brief: as §1
Fusobacterium nucleatum = test: Antimicrobial activity against Fusobacterium nucleatum after 48 hrs by agar dilution method; type: functional; method in brief: as §1
Anaerococcus prevotii = test: Antimicrobial activity against Anaerococcus prevotii after 48 hrs by agar dilution method; type: functional
Method in brief: (§3)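 MICs on clinical anaerobe isolates by the CLSI agar dilution method. Inoculum of 10^5 CFU applied with a Steers replicator. Plates incubated 48 h at 37°C in an anaerobic chamber.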

Clostridioides difficile [9] = test: Antimicrobial activity against Clostridium difficile assessed as percent susceptible isolates after 48 hrs by agar dilution method; type: functional
Actinomyces naeslundii = test: Antimicrobial activity against Actinomyces naeslundii after 48 hrs by agar dilution method; type: functional; method in brief: as §3
Bacteroides caccae [10] = test: Antimicrobial activity against Bacteroides caccae assessed as percent resistant isolates after 48 hrs by agar dilution method; type: functional; method in brief: as §2
Prevotella intermedia [11] = test: Antimicrobial activity against Prevotella intermedia assessed as percent resistant isolates after 48 hrs by agar dilution method; type: functional; method in brief: as §2
Bacteroides ovatus [12] = test: Antimicrobial activity against Bacteroides ovatus after 48 hrs by agar dilution method; type: functional; method in brief: as §3
Schaalia odontolytica [13] = test: Antimicrobial activity against Actinomyces odontolyticus assessed as percent susceptible isolates after 48 hrs by agar dilution method; type: functional
[14] = test system: Porphyromonas asaccharolytica; test: Antimicrobial activity against Porphyromonas asaccharolytica after 48 hrs by agar dilution method; type: functional; method in brief: as §1
Bacteroides caccae [15] = test: Antimicrobial activity against Bacteroides caccae assessed as percent susceptible isolates after 48 hrs by agar dilution method; type: functional
[16] = test system: Peptostreptococcus anaerobius; test: Antimicrobial activity against Peptostreptococcus anaerobius after 48 hrs by agar dilution method; type: functional; method in brief: as §1
Phocaeicola vulgatus [17] = test: Antimicrobial activity against Bacteroides vulgatus assessed as percent susceptible isolates after 48 hrs by agar dilution method; type: functional
Bifidobacterium sp. [18] = test: Antimicrobial activity against Bifidobacterium sp. after 48 hrs by agar dilution method; type: functional; method in brief: as §3
Schaalia meyeri [19] = test: Antimicrobial activity against Actinomyces meyeri assessed as percent susceptible isolates after 48 hrs by agar dilution method; type: functional
[20] = test system: Bifidobacterium adolescentis; test: Antimicrobial activity against Bifidobacterium adolescentis assessed as percent susceptible isolates after 48 hrs by agar dilution method; type: functional
Eggerthella lenta [21] = test: Antimicrobial activity against Eubacterium lentum assessed as percent susceptible isolates after 48 hrs by agar dilution method; type: functional; method in brief: as §1
Hoylesella oralis [22] = test: Antimicrobial activity against Prevotella oralis assessed as percent susceptible isolates after 48 hrs by agar dilution method; type: functional
Method in brief: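 CLSI agar dilution MIC testing of clinical isolates. 10^5 CFU spotted by replicator, plates incubated 48 h at 37°C in an anaerobic chamber. Susceptibility rates derived from the MICs.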

Bacteroides ovatus [23] = test: Antimicrobial activity against Bacteroides ovatus assessed as percent resistant isolates after 48 hrs by agar dilution method; type: functional; method in brief: as §2
Bifidobacterium sp. [24] = test: Antimicrobial activity against Bifidobacterium sp. assessed as percent susceptible isolates after 48 hrs by agar dilution method; type: functional; method in brief: as §1
Prevotella buccae [25] = test: Antimicrobial activity against Prevotella buccae assessed as percent resistant isolates after 48 hrs by agar dilution method; type: functional, Segatella buccae; method in brief: as §2
Bacteroides fragilis = test: Antimicrobial activity against Bacteroides fragilis assessed as percent susceptible isolates after 48 hrs by agar dilution method; type: functional
Schaalia odontolytica [26] = test: Antimicrobial activity against Actinomyces odontolyticus assessed as percent resistant isolates after 48 hrs by agar dilution method; type: functional; method in brief: as §2
Clostridioides difficile [27] = test: Antimicrobial activity against Clostridium difficile after 48 hrs by agar dilution method; type: functional
Phocaeicola vulgatus [28] = test: Antimicrobial activity against Bacteroides vulgatus after 48 hrs by agar dilution method; type: functional; method in brief: as §3
Prevotella bivia [29] = test: Antimicrobial activity against Prevotella bivia after 48 hrs by agar dilution method; type: functional; method in brief: as §1
Clostridium perfringens = test: Antimicrobial activity against Clostridium perfringens after 48 hrs by agar dilution method; type: functional
Prevotella buccae [30] = test: Antimicrobial activity against Prevotella buccae assessed as percent susceptible isolates after 48 hrs by agar dilution method; type: functional, Segatella buccae; method in brief: as §1
[31] = test system: Bacteroides thetaiotaomicron; test: Antimicrobial activity against Bacteroides thetaiotaomicron after 48 hrs by agar dilution method; type: functional; method in brief: as §3
[32] = test system: Parabacteroides distasonis; test: Antimicrobial activity against Bacteroides distasonis assessed as percent susceptible isolates after 48 hrs by agar dilution method; type: functional
Eggerthella lenta [33] = test: Antimicrobial activity against Eubacterium lentum assessed as percent resistant isolates after 48 hrs by agar dilution method; type: functional; method in brief: as §2
Fusobacterium necrogenes = test: Antimicrobial activity against Fusobacterium necrogenes after 48 hrs by agar dilution method; type: functional; method in brief: as §1
Eubacterium sp. [34] = test: Antimicrobial activity against Eubacterium sp. assessed as percent resistant isolates after 48 hrs by agar dilution method; type: functional; method in brief: as §2
Prevotella buccae [35] = test: Antimicrobial activity against Prevotella buccae after 48 hrs by agar dilution method; type: functional; details: Segatella buccae; method in brief: as §1
Bifidobacterium sp. [36] = test: Antimicrobial activity against Bifidobacterium sp. assessed as percent resistant isolates after 48 hrs by agar dilution method; type: functional; method in brief: as §2
[37] = test system: Bifidobacterium adolescentis; test: Antimicrobial activity against Bifidobacterium adolescentis after 48 hrs by agar dilution method; type: functional; method in brief: as §3
Finegoldia magna [38] = test: Antimicrobial activity against Finegoldia magna assessed as percent susceptible isolates after 48 hrs by agar dilution method; type: functional; method in brief: as §1
Prevotella bivia [39] = test: Antimicrobial activity against Prevotella bivia assessed as percent resistant isolates after 48 hrs by agar dilution method; type: functional; method in brief: as §2
Eubacterium sp. [40] = test: Antimicrobial activity against Eubacterium sp. assessed as percent susceptible isolates after 48 hrs by agar dilution method; type: functional; method in brief: as §1
Actinomyces israelii = test: Antimicrobial activity against Actinomyces israelii assessed as percent resistant isolates after 48 hrs by agar dilution method; type: functional; method in brief: as §2

Work on `CCN1CCN(C(=O)N[C@@H](C(=O)N[C@@H]2C(=O)N3[C@@H]2SC(C)(C)[C@@H]3C(=O)O)c2ccccc2)C(=O)C1=O` [PIPERACILLIN] yielded an MIC50 (Parvimonas micra) of 0.25 µg/mL (≈ 0.483 µM), an MIC90 (Parvimonas micra) of 16 µg/mL (≈ 30.9 µM) and an Activity (Hoylesella oralis [1]) of 11%. The Activity [2] was 51%, the Activity [3] was 100% and the Activity [4] was 42%. It also gave an MIC50 (Finegoldia magna [5]) of no more than 0.06 µg/mL, an MIC90 (Finegoldia magna [5]) of 0.125 µg/mL (≈ 0.242 µM) and an Activity (Schaalia meyeri [6]) of 0%. The Activity (Finegoldia magna [7]) was 0%, the MIC50 (Prevotella intermedia [8]) was 8 µg/mL (≈ 15.5 µM) and the MIC90 (Prevotella intermedia [8]) was 16 µg/mL (≈ 30.9 µM). For the same molecule, the MIC (Fusobacterium nucleatum) was 0.06 µg/mL (≈ 0.116 µM), the MIC50 (Anaerococcus prevotii) was 0.125 µg/mL (≈ 0.242 µM) and the MIC90 (Anaerococcus prevotii) was 0.25 µg/mL (≈ 0.483 µM). For the same molecule, the Activity (Clostridioides difficile [9]) was 100%, the MIC50 (Actinomyces naeslundii) was 1 µg/mL (≈ 1.93 µM) and the MIC90 (Actinomyces naeslundii) was 8 µg/mL (≈ 15.5 µM). For the same molecule, the Activity (Bacteroides caccae [10]) was 51%, the Activity (Prevotella intermedia [11]) was 0% and the MIC50 (Bacteroides ovatus [12]) was 128 µg/mL (≈ 247 µM). The MIC90 (Bacteroides ovatus [12]) was greater than 256 µg/mL, the Activity (Schaalia odontolytica [13]) was 92% and the MIC [14] was 0.06 µg/mL (≈ 0.116 µM). It also gave an Activity (Bacteroides caccae [15]) of 42%, an MIC50 [16] of 0.25 µg/mL (≈ 0.483 µM) and an MIC90 [16] of 16 µg/mL (≈ 30.9 µM). It also gave an Activity (Phocaeicola vulgatus [17]) of 42%, an MIC50 (Bifidobacterium sp. [18]) of 1 µg/mL (≈ 1.93 µM) and an MIC90 (Bifidobacterium sp. [18]) of 8 µg/mL (≈ 15.5 µM). It also gave an Activity (Schaalia meyeri [19]) of 92%, an Activity [20] of 92% and an Activity (Eggerthella lenta [21]) of 92%. It also gave an Activity (Hoylesella oralis [22]) of 78%, an Activity (Bacteroides ovatus [23]) of 51% and an Activity (Bifidobacterium sp. [24]) of 92%. The Activity (Prevotella buccae [25]) was 11%, the Activity (Bacteroides fragilis) was 67% and the Activity (Schaalia odontolytica [26]) was 0%. For the same molecule, the MIC50 (Clostridioides difficile [27]) was 4 µg/mL (≈ 7.73 µM), the MIC90 (Clostridioides difficile [27]) was 8 µg/mL (≈ 15.5 µM) and the MIC50 (Phocaeicola vulgatus [28]) was 128 µg/mL (≈ 247 µM). The MIC90 (Phocaeicola vulgatus [28]) was greater than 256 µg/mL, the MIC50 (Prevotella bivia [29]) was 16 µg/mL (≈ 30.9 µM) and the MIC90 (Prevotella bivia [29]) was 128 µg/mL (≈ 247 µM). It also gave an MIC50 (Clostridium perfringens) of 0.25 µg/mL (≈ 0.483 µM), an MIC90 (Clostridium perfringens) of 0.5 µg/mL (≈ 0.966 µM) and an Activity (Prevotella buccae [30]) of 78%. For the same molecule, the MIC50 [31] was 128 µg/mL (≈ 247 µM), the MIC90 [31] was greater than 256 µg/mL and the Activity [32] was 42%. The Activity (Eggerthella lenta [33]) was 0%, the MIC (Fusobacterium necrogenes) was 0.06 µg/mL (≈ 0.116 µM) and the Activity (Eubacterium sp. [34]) was 0%. The MIC50 (Prevotella buccae [35]) was 16 µg/mL (≈ 30.9 µM), the MIC90 (Prevotella buccae [35]) was 128 µg/mL (≈ 247 µM) and the Activity (Bifidobacterium sp. [36]) was 0%. The MIC50 [37] was 1 µg/mL (≈ 1.93 µM), the MIC90 [37] was 8 µg/mL (≈ 15.5 µM) and the Activity (Finegoldia magna [38]) was 100%. It also gave an Activity (Prevotella bivia [39]) of 11%, an Activity (Eubacterium sp. [40]) of 92% and an Activity (Actinomyces israelii) of 0%.
